Test results: ChEMBL document CHEMBL4145490, “((S)-3-Mercapto-2-methylpropanamido)acetic acid derivatives as metallo-β-lactamase inhibitors: Synthesis, kinetic and crystallographic studies” (Eur J Med Chem, 2018)
Calls of active or inactive are those of the source. No cut-off for these calls is given here.

Legend:
[1] = Inhibition of N-terminal his-tagged bacterial VIM2 (27 to 266 residues) expressed in Escherichia coli BL21(DE3) pLyS cells; design: species or system Bacteria
[2] = Inhibition of N-terminal his-tagged bacterial NDM1 expressed in Escherichia coli BL21(DE3) pLyS cells; design: species or system Bacteria
[3] = Inhibition of bacterial VIM2 (27 to 266 residues) expressed in Escherichia coli Transetta (DE3) cells using FC-5 as substrate by fluorescence assay; design: species or system Bacteria
[4] = Inhibition of bacterial NDM1 (1 to 270 residues) expressed in Escherichia coli Transetta (DE3) cells using FC-5 as substrate by fluorescence assay; design: species or system Bacteria
[5] = species on record: Danio rerio; assay: Toxicity in FLK-1 promoter EGFP transgenic zebrafish embryos assessed as effect on morphology at 20 uM incubated for 4 to 96 hrs post fertilization by fluorescence microscopic analysis; format: organism-based; settings: in vivo
[6] = Inhibition of bacterial VIM2 (27 to 266 residues) expressed in Escherichia coli Transetta (DE3) cells using FC-5 as substrate in presence of 1 uM Zn2+ by fluorescence assay; design: species or system Bacteria
How it was run: (§1)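 VIM-2 inhibition determined as dose-inhibition curves, with the assay run at added Zn(II) of 0, 1 or 100 µM.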

[7] = Inhibition of bacterial VIM2 (27 to 266 residues) expressed in Escherichia coli Transetta (DE3) cells using FC-5 as substrate in presence of 100 uM Zn2+ by fluorescence assay; design: species or system Bacteria; how it was run: as §1
[8] = system: Bacteria; assay: Reversible inhibition of bacterial VIM2 (27 to 266 residues) expressed in Escherichia coli Transetta (DE3) cells at 0.14 uM using FC-5 as substrate up to 500 secs by jump dilution assay
How it was run: (§2)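 Jump-dilution reversibility test. VIM-2 at 100-fold its activity-assay concentration was preincubated with inhibitor for 30 min at room temperature, then rapidly diluted 100-fold, and enzyme activity was followed.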

[9] = system: HEK-293T; assay: Cytotoxicity against HEK293T cells assessed as reduction in cell viability at 50 uM after 72 hrs by MTT assay relative to control; format: cell-based; settings: human
[10] = species on record: Danio rerio; assay: Toxicity in FLK-1 promoter EGFP transgenic zebrafish embryos assessed as death at 20 uM incubated for 4 to 96 hrs post fertilization by fluorescence microscopic analysis; format: organism-based; settings: in vivo
[11] = species on record: Danio rerio; assay: Toxicity in FLK-1 promoter EGFP transgenic zebrafish embryos assessed as limited mobility at 20 uM incubated for 4 to 96 hrs post fertilization by fluorescence microscopic analysis; format: organism-based; settings: in vivo
[12] = biological target: Metallo-beta-lactamase (Escherichia coli) (UniProt Q5U7L7); assay: Inhibition of Escherichia coli VIM2 expressed in Escherichia coli DH5alpha assessed as potentiation of meropenem induced antibacterial activity by measuring meropenem MIC at 100 uM after 16 to 20 hrs by CLSI broth microdilution method (reference value: 16 microg/ml)
How it was run: (§3)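 MICs of meropenem against E. coli DH5α carrying a VIM-2-encoding plasmid, and against a control E. coli strain, with meropenem alone or combined with inhibitor at fixed 100, 200 or 500 µM. Fold change is the MIC shift relative to meropenem alone.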

[13] = biological target: Metallo-beta-lactamase (Escherichia coli) (UniProt Q5U7L7); assay: Inhibition of Escherichia coli VIM2 expressed in Escherichia coli DH5alpha assessed as potentiation of meropenem induced antibacterial activity by measuring meropenem MIC at 200 uM after 16 to 20 hrs by CLSI broth microdilution method (reference value: 16 microg/ml); how it was run: as §3
[14] = biological target: Metallo-beta-lactamase (Escherichia coli) (UniProt Q5U7L7); assay: Inhibition of Escherichia coli VIM2 expressed in Escherichia coli DH5alpha assessed as potentiation of meropenem induced antibacterial activity by measuring meropenem MIC at 500 uM after 16 to 20 hrs by CLSI broth microdilution method (reference value: 16 microg/ml); how it was run: as §3
[15] = system: Escherichia coli; assay: Growth inhibition of Escherichia coli DH5alpha after 16 to 20 hrs by CLSI broth microdilution method; format: organism-based, DH5[alpha]; settings: in vivo; how it was run: as §3
[16] = system: Escherichia coli; assay: Potentiation of meropenem induced antibacterial activity against Escherichia coli DH5alpha by measuring meropenem MIC at 100 uM after 16 to 20 hrs by CLSI broth microdilution method (reference value: <0.25 microg/ml); format: functional; settings: DH5[alpha]; how it was run: as §3
[17] = system: Escherichia coli; assay: Potentiation of meropenem induced antibacterial activity against Escherichia coli DH5alpha by measuring meropenem MIC at 200 uM after 16 to 20 hrs by CLSI broth microdilution method (reference value: <0.25 microg/ml); format: functional; settings: DH5[alpha]; how it was run: as §3
[18] = system: Escherichia coli; assay: Potentiation of meropenem induced antibacterial activity against Escherichia coli DH5alpha by measuring meropenem MIC at 500 uM after 16 to 20 hrs by CLSI broth microdilution method (reference value: <0.25 microg/ml); format: functional; settings: DH5[alpha]; how it was run: as §3
[19] = biological target: Metallo-beta-lactamase (Escherichia coli) (UniProt Q5U7L7); assay: Inhibition of Escherichia coli VIM2 expressed in Escherichia coli DH5alpha assessed as potentiation of meropenem induced antibacterial activity by measuring fold reduction of meropenem MIC after 16 to 20 hrs by CLSI broth microdilution method relative to control; how it was run: as §3
[20] = species on record: Danio rerio; assay: Toxicity in FLK-1 promoter EGFP transgenic zebrafish embryos assessed as effect on angiogenesis at 20 uM incubated for 4 to 96 hrs post fertilization by fluorescence microscopic analysis; format: organism-based; settings: in vivo
[21] = system: Escherichia coli; assay: Growth inhibition of Escherichia coli DH5alpha expressing Escherichia coli VIM2 after 16 to 20 hrs by CLSI broth microdilution method; format: organism-based, DH5[alpha]; settings: in vivo; how it was run: as §3
[22] = system: Bacteria; assay: Reversible inhibition of bacterial VIM2 (27 to 266 residues) expressed in Escherichia coli Transetta (DE3) cells at 7.5 uM using FC-5 as substrate up to 500 secs by jump dilution assay; how it was run: as §2
[23] = system: Bacteria; assay: Reversible inhibition of bacterial VIM2 (27 to 266 residues) expressed in Escherichia coli Transetta (DE3) cells at 0.77 uM using FC-5 as substrate up to 500 secs by jump dilution assay; how it was run: as §2

SMILES: C[C@H](CS)C(=O)N[C@@H](Cc1c[nH]c2ccccc12)C(=O)O
- IC50 [1]: 1060 nM
- pIC50 [1]: 5.97
- IC50 [2]: 24800 nM
- pIC50 [2]: 4.61

SMILES: C[C@H](CS)C(=O)N[C@@H](C(=O)O)c1ccc(O)cc1
- IC50 [3]: 9.57 to 13.7 nM
- pIC50 [3]: 7.86
- IC50 [4]: 3570 nM
- pIC50 [4]: 5.45
- Activity [5]: Non-Toxic
- IC50 [6]: 14.8 nM
- IC50 [7]: 12.3 nM
- inhibition [8]: inactive
- Activity [9]: 8%
- Activity [10]: Non-Toxic
- Activity [11]: Non-Toxic
- MIC [12]: 8 µg/mL
- MIC [13]: 8 µg/mL
- MIC [14]: 4 µg/mL
- MIC [15]: > 128 µg/mL
- MIC [16]: < 0.25 µg/mL
- MIC [17]: < 0.25 µg/mL
- MIC [18]: < 0.25 µg/mL
- fold change (FC) [19]: 2 to 4
- Activity [20]: Non-Toxic
- MIC [21]: > 128 µg/mL

SMILES: C[C@H](CS)C(=O)N[C@H](Cc1c[nH]c2ccccc12)C(=O)O
- IC50 [1]: 50 nM
- pIC50 [1]: 7.26
- IC50 [2]: 64800 nM
- pIC50 [2]: 4.19

SMILES: C[C@H](CS)C(=O)N1CCC[C@@H]1C(=O)O [D-CAPTOPRIL]
- IC50 [1]: 4550 nM
- pIC50 [1]: 5.34

SMILES: C[C@H](CS)C(=O)N1CCC[C@H]1C(=O)O [CAPTOPRIL]
- inhibition [22]: Active

SMILES: C[C@H](CS)C(=O)N[C@H](Cc1ccc(O)cc1)C(=O)O
- IC50 [3]: 276 nM
- pIC50 [3]: 6.56
- IC50 [4]: 73100 nM
- pIC50 [4]: 4.14

SMILES: C[C@H](CS)C(=O)N[C@@H](Cc1ccc(O)cc1)C(=O)O
- IC50 [3]: 490 nM
- pIC50 [3]: 6.31
- IC50 [4]: 326000 nM
- pIC50 [4]: 3.49

SMILES: C[C@H](CS)C(=O)N[C@H](C(=O)O)c1ccc(O)cc1
- IC50 [3]: 77 nM
- pIC50 [3]: 7.11
- IC50 [4]: 24000 nM
- pIC50 [4]: 4.62
- Activity [5]: Non-Toxic
- IC50 [6]: 72.9 nM
- IC50 [7]: 66 nM
- inhibition [23]: inactive
- Activity [9]: Non-Toxic
- Activity [10]: Non-Toxic
- Activity [11]: Non-Toxic
- MIC [12]: 16 µg/mL
- MIC [13]: 16 µg/mL
- MIC [14]: 8 µg/mL
- MIC [15]: > 128 µg/mL
- MIC [16]: < 0.25 µg/mL
- MIC [17]: < 0.25 µg/mL
- MIC [18]: < 0.25 µg/mL
- fold change (FC) [19]: 2 to 4
- Activity [20]: Non-Toxic
- MIC [21]: > 128 µg/mL

SMILES: C[C@H](CS)C(=O)N[C@H](Cc1ccccc1)C(=O)O
- IC50 [3]: 121 nM
- pIC50 [3]: 6.92
- IC50 [4]: 7000 nM
- pIC50 [4]: 5.16

SMILES: C[C@H](CS)C(=O)N[C@H](C(=O)O)c1ccc(F)cc1
- IC50 [3]: 121 nM
- pIC50 [3]: 6.92
- IC50 [4]: 11700 nM
- pIC50 [4]: 4.93

SMILES: C[C@H](CS)C(=O)N[C@@H](Cc1ccccc1)C(=O)O
- IC50 [3]: 2850 nM
- pIC50 [3]: 5.55
- IC50 [4]: 233000 nM
- pIC50 [4]: 3.63

SMILES: C[C@H](CS)C(=O)N[C@H](C(=O)O)c1ccccc1
- IC50 [3]: 39 nM
- pIC50 [3]: 7.41
- IC50 [4]: 8770 nM
- pIC50 [4]: 5.06

SMILES: C[C@H](CS)C(=O)N[C@@H](C(=O)O)c1ccc(F)cc1
- IC50 [3]: 55 nM
- pIC50 [3]: 7.26
- IC50 [4]: 5590 nM
- pIC50 [4]: 5.25

SMILES: C[C@H](CS)C(=O)N[C@@H](C(=O)O)c1ccccc1
- IC50 [3]: 57 nM
- pIC50 [3]: 7.25
- IC50 [4]: 20500 nM
- pIC50 [4]: 4.69
